Results on two compounds are retold here after ChEMBL document CHEMBL4819012, “Discovery of novel 2-aryl-3-sulfonamido-pyridines (HoAns) as microtubule polymerization inhibitors with potent antitumor activities” (Eur J Med Chem, 2021).

The target of series [1] is Tubulin beta (Homo sapiens) (UniProt P68371+Q9H4B7+Q13509+P04350+Q3ZCM7+P07437+Q13885+Q9BVA1+Q9BUF5+A6NNZ2). Put plainly: Inhibition of N,N'-Ethylenebis(iodoacetamide) binding to beta tubulin in human SW-620 cells at 20 to 40 uM preincubated for 2 hrs followed by addition of EBI and measured after 2 hrs by western blot assay. It counts as cell-based. To be noted: dose 20-40 µM. In short, it runs like this:
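SW620 cells (5×10^5 per well) pretreated for 2 h with 10, 20 or 40 μM of test agent or DMSO, then given 100 μM EBI for 2 h. Lysed in SDS loading buffer. β-tubulin and β-tubulin–EBI adduct bands resolved by western blot probed with anti-β-tubulin.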

A further series relates to PLC-PRF-5. Put plainly: Antiproliferative activity against human PLC-PRF-5 cells assessed as cell viability measured after 72 hrs by MTS method. Format: functional, cell-based. To be noted: PLC-PRF-5, 72 h. An outline of the steps:
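Log-phase cells plated at 5×10^3–6×10^3 per well for 24 h, then given graded compound concentrations in fresh medium for 72 h, five replicate wells. Medium replaced with medium containing 10% MTS, 30 min or more at 37 °C in dark; OD 490 nm read. IC50 by nonlinear regression; mean ± SD of at least three experiments.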
In general terms: Tetrazolium dyes change colour on reduction, which living cells bring about.

For series [2], the system named is RKO. Put plainly: Induction of apoptosis in human RKO cells assessed as early apoptotic cells at 0.5 uM measured after 24 hrs by PI/Annexin V staining based flow cytometry assay (reference value: 2.58%). Format: functional. For orientation: Flow cytometry measures light scatter and fluorescence of single cells or particles in a stream.
Series [3] concerns RKO. Briefly: Induction of cell cycle arrest in human RKO cells assessed as accumulation of cells in G1 phase at 0.5 uM measured after 24 hrs by PI staining based flow cytometry method (reference value: 39.54%). It counts as functional.
Series [4] deals with SW-620. Put plainly: Antiproliferative activity against human SW-620 cells assessed as inhibition of cell proliferation measured after 24 hrs by crystal violet staining based colony-formation assay. It counts as functional. To be noted: dose 0.125-1 µM. In short, it runs like this:
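RKO or SW620 cells plated at 1000 cells/well overnight, exposed to 0.125–1 µM for 24 h, then grown 10 days in fresh medium. Colonies fixed in methanol 15 min, stained with 0.1% crystal violet 30 min, photographed; colonies of more than 50 cells counted.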

The next series concerns MCF7. Briefly: Antiproliferative activity against human MCF7 cells assessed as cell viability at 10 uM measured after 72 hrs by MTS method. It counts as functional. Conditions: read-out: Activity. In short, it runs like this:
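Single-concentration screen at 10 µM for 72 h. Log-phase cells plated at 5×10^3–6×10^3 per well for 24 h before dosing, five replicate wells. Viability measured by MTS: 10% MTS in fresh medium, 30 min or more at 37 °C in dark, absorbance 490 nm.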

For series [5], the system named is RKO. Briefly: Induction of apoptosis in human RKO cells assessed as necrotic cells at 0.5 uM measured after 24 hrs by PI/Annexin V staining based flow cytometry assay (reference value: 0.01%). Format: functional.
Series [6] can be described thus: Toxicity against Athymic nude mouse xenografted with SW-620 cells assessed as toxicity in heart at 25 mg/kg per two days, po measured after 20 days. It counts as organism-based. To be noted: in vivo, 480 h, time 20 day. An outline of the steps:
(§1)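 At the end of the 20-day oral SW620 xenograft study (25 mg/kg every 2 days, n = 6), heart, liver, spleen, lung and kidney were fixed in 4% paraformaldehyde and embedded in paraffin. 4 μm sections stained with Mayer hematoxylin 5 min and eosin-phloxine 2 min, then examined by light microscopy.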

Series [7] has as its system SW-620. Briefly: Induction of apoptosis in human SW-620 cells assessed as viable cells at 0.5 uM measured after 24 hrs by PI/Annexin V staining based flow cytometry assay (reference value: 93.89%). It counts as functional. Conditions: read-out: Activity.
Series [8] relates to SW-620. Briefly: Induction of apoptosis in human SW-620 cells assessed as necrotic cells at 0.5 uM measured after 24 hrs by PI/Annexin V staining based flow cytometry assay (reference value: 0.03%). Format: functional.
Series [9] is described as follows: Toxicity against Athymic nude mouse xenografted with SW-620 cells assessed as toxicity in liver at 25 mg/kg per two days, po measured after 20 days by H and E staining method. Format: organism-based. Conditions: in vivo, 480 h, time 20 day. In short, it runs like this:
as §1

The test system of series [10] is SW-620. Briefly: Induction of apoptosis in human SW-620 cells assessed as late apoptotic cells at 0.5 uM measured after 24 hrs by PI/Annexin V staining based flow cytometry assay (reference value: 3.66%). Format: functional.
In the next series the test system is PANC-1. Briefly: Induction of cell cycle arrest in human PANC-1 cells assessed as accumulation of cells in S phase at 0.5 uM measured after 24 hrs by PI staining based flow cytometry method (reference value: 65%). It counts as functional.
Series [11] deals with RKO. Put plainly: Induction of cell cycle arrest in human RKO cells assessed as reduction in cdc2 expression at 0.5 to 1 uM measured after 24 hrs by western blot assay. Format: functional, cell-based. To be noted: dose 0.5-1 µM. In short, it runs like this:
(§2)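 RKO or SW620 cells (4×10^5–5×10^5 per well) exposed to 0.5 or 1 μM or DMSO for 24 h. Lysed in SDS loading buffer, boiled, run on 8–15% SDS-PAGE and moved to PVDF. Blocked in 5% milk, probed overnight at 4 °C with anti-Cdc2 or anti-cyclin B1 (1:1000), β-actin as reference. HRP secondary and ECL detection. Done at least three times.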
(In general: A western blot detects proteins with antibodies after separation by electrophoresis.)

Series [12] in a line: Inhibition of tubulin polymerization assessed as morphology changes from fusiform to roud at 1 uM measured 24 hrs by DAPI staining based immunoflourescence assay relative to ABT-751.
Series [13] has as its system RKO. Briefly: Induction of apoptosis in human RKO cells assessed as late apoptotic cells at 0.5 uM measured after 24 hrs by PI/Annexin V staining based flow cytometry assay (reference value: 0.81%). It counts as functional.
The test system of series [14] is SW-620. Briefly: Induction of cell cycle arrest in human SW-620 cells assessed as reduction in cdc2 expression at 0.5 to 1 uM measured after 24 hrs by western blot assay. To be noted: dose 0.5-1 µM. It counts as functional, cell-based. In short, it runs like this:
as §2

Series [15] can be described thus: Toxicity against Athymic nude mouse xenografted with SW-620 cells assessed as toxicity in lung at 25 mg/kg per two days, po measured after 20 days by H and E staining method. To be noted: in vivo, 480 h, time 20 day. Format: organism-based. An outline of the steps: as §1
Series [16] has as its system RKO. Briefly: Induction of apoptosis in human RKO cells assessed as increase in ROS levels at 0.25 uM measured after 24 hrs by DCFH-DA staining based flow cytometry method relative to control. It counts as functional. In short, it runs like this: (§3)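 Cells at 5×10^5 per well exposed to 0.25 or 0.5 µM for 24 h, then loaded with 5 µM DCFH-DA in serum-free medium 30 min at 37 °C; washed, harvested, read by flow cytometry (ex 488/em 525 nm). ROS given as ratio of treated to control; at least three experiments.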

The nature of series [17]: Toxicity against Athymic nude mouse xenografted with SW-620 cells assessed as toxicity in spleen at 25 mg/kg per two days, po measured after 20 days by H and E staining method. Format: organism-based. To be noted: in vivo, 480 h, time 20 day. An outline of the steps: as §1
Series [18] concerns RKO. Put plainly: Induction of cell cycle arrest in human RKO cells assessed as accumulation of cells in S phase at 0.5 uM measured after 24 hrs by PI staining based flow cytometry method (reference value: 49.66%). It counts as functional.
The subject of series [19] is RKO. Put plainly: Induction of cell cycle arrest in human RKO cells assessed as accumulation of cells in G2 phase at 0.5 uM measured after 24 hrs by PI staining based flow cytometry method (reference value: 10.79%). Format: functional.
Series [20] has as its system SW-620. Briefly: Induction of apoptosis in human SW-620 cells assessed as increase in ROS levels at 0.25 uM measured after 24 hrs by DCFH-DA staining based flow cytometry method relative to control. It counts as functional. An outline of the steps:
as §3

Active and inactive are the calls of the source. The calls are words filed in the database; no cut-off is given here.

`COc1ccc(S(=O)(=O)Nc2cccnc2Nc2ccc(O)cc2)cc1` [ABT-751]: in series [1], the inhibition entry was “Dose-Dependent Effect”. Further, the IC50 – broadly, the concentration needed to halve the response being measured – with PLC-PRF-5 worked out at 792 nM.
In the case of `COc1ccc(S(=O)(=O)Nc2cccnc2-c2ccc(C#N)c(F)c2)cc1`, the Activity was 24.47% in the series with RKO [2]; 36.95% in the series on RKO [3]; “Dose-Dependent Effect” in the series with SW-620 [4]; 0.03% with RKO [5]; “Non-Toxic” in series [6]; 0.06% in the series on SW-620 [8]. The Activity entry in series [9] was “Non-Toxic”; in the series on SW-620 [10], 3.11%; with PANC-1 it was 50.11%; with RKO [13] it was 1.04%; in [15], “Non-Toxic”; in series [17], “Non-Toxic”. Besides, the figures for the Activity in the series on RKO [18] and in the series with RKO [19] were 46.37% and 16.65%, respectively. Also, the viability at 10 µM in the series with MCF7 was above 70%. In addition, the viability at 0.5 µM in the series on SW-620 [7] is 90.2%. In addition, the result with RKO [11] and with SW-620 [14] was Active. Also, in series [12], the inhibition result is “Active”. The “fold change (FC)” value in the series on RKO [16] and with SW-620 [20] was 1.5 in each case.
